Laboratory results taken from ChEMBL document CHEMBL1149718, “Antibacterial activity of crinitol and its potentiation” (1992).
Values after ≈ are worked out from the molar mass of the structure shown. Active and inactive are the calls of the source. The calls are words filed in the database; no cut-off is given here.

Tests used:
[1] = test system: Bacillus subtilis; assay: Antibacterial activity against Bacillus subtilis ATCC 9372 up to 800 ug/ml after 2 days by broth dilution method; format: functional, organism-based
Procedure, shortened: (§1)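 Broth dilution in 0.8% nutrient broth, 0.5% yeast extract and 0.1% glucose. Compound in DMF, diluted twofold, 1% DMF final, highest 800 µg/ml. Inoculum was a 2-day-old culture, reactivated at 30° with shaking (B. subtilis), at 30° stationary (Br. ammoniagenes) or at 37° stationary (others). Stationary incubation 2 days; growth by OD at 660 nm; MIC = lowest concentration with no growth.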

[2] = test system: Corynebacterium ammoniagenes; assay: Antibacterial activity against Brevibacterium ammoniagenes ATCC 6872 up to 800 ug/ml after 2 days by broth dilution method; format: functional, organism-based; procedure, shortened: as §1
[3] = test system: Streptococcus mutans; assay: Antibacterial activity against Streptococcus mutans ATCC 25175 up to 800 ug/ml after 2 days by broth dilution method; format: functional, organism-based
Procedure, shortened: (§2)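 Twofold broth dilution in 3.7% brain heart infusion broth. Sample dissolved in DMF, 1% DMF final, top concentration 800 µg/ml. Inoculated with 2-day-old culture reactivated in stationary culture at 37°. Stationary incubation for 2 days, turbidity read at 660 nm; MIC taken as lowest concentration showing no growth.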

[4] = test system: Staphylococcus aureus; assay: Antibacterial activity against Staphylococcus aureus ATCC 12598 up to 800 ug/ml after 2 days by broth dilution method; format: functional, organism-based; procedure, shortened: as §1
[5] = test system: Cutibacterium acnes; assay: Antibacterial activity against Propionibacterium acnes ATCC 11827 up to 800 ug/ml after 2 days by broth dilution method; format: functional, organism-based; procedure, shortened: as §1
[6] = test system: Staphylococcus aureus; assay: Antibacterial activity against Staphylococcus aureus ATCC 12598 after 2 days by broth dilution method; format: functional; conditions: ATCC 12598, 48 h; procedure, shortened: as §1
[7] = test system: Streptococcus mutans; assay: Ratio of MIC for Streptococcus mutans ATCC 25175 to MIC for Streptococcus mutans ATCC 25175 in presence of 0.5 MIC of crinitol; format: functional
[8] = test system: Corynebacterium ammoniagenes; assay: Antibacterial activity against Brevibacterium ammoniagenes ATCC 6872 after 2 days by broth dilution method; format: functional; conditions: ATCC 6872, 48 h; procedure, shortened: as §1
[9] = test system: Corynebacterium ammoniagenes; assay: Antibacterial activity against Brevibacterium ammoniagenes ATCC 6872 after 2 days by broth dilution method in presence of 0.5 MIC of crinitol; format: functional; conditions: ATCC 6872, 48 h
[10] = test system: Bacillus subtilis; assay: Antibacterial activity against Bacillus subtilis ATCC 9372 after 2 days by broth dilution method in presence of 0.5 MIC of crinitol; format: functional; conditions: ATCC 9372, 48 h
[11] = test system: Bacillus subtilis; assay: Antibacterial activity against Bacillus subtilis ATCC 9372 after 2 days by broth dilution method; format: functional; conditions: ATCC 9372, 48 h; procedure, shortened: as §1
[12] = test system: Staphylococcus aureus; assay: Antibacterial activity against Staphylococcus aureus ATCC 12598 after 2 days by broth dilution method in presence of 0.5 MIC of crinitol; format: functional; conditions: ATCC 12598, 48 h
[13] = test system: Cutibacterium acnes; assay: Antibacterial activity against Propionibacterium acnes ATCC 11827 after 2 days by broth dilution method in presence of 0.5 MIC of crinitol; format: functional; conditions: ATCC 11827, 48 h
[14] = test system: Streptococcus mutans; assay: Antibacterial activity against Streptococcus mutans ATCC 25175 after 2 days by broth dilution method in presence of 0.5 MIC of crinitol; format: functional; conditions: ATCC 25175, 48 h
[15] = test system: Streptococcus mutans; assay: Antibacterial activity against Streptococcus mutans ATCC 25175 after 2 days by broth dilution method; format: functional; conditions: ATCC 25175, 48 h; procedure, shortened: as §2
[16] = test system: Cutibacterium acnes; assay: Antibacterial activity against Propionibacterium acnes ATCC 11827 after 2 days by broth dilution method; format: functional; conditions: ATCC 11827, 48 h; procedure, shortened: as §1
[17] = test system: Streptococcus mutans; assay: Antibacterial activity against Streptococcus mutans ATCC 25175 after 2 days by broth dilution method in presence of 0.5 MIC of butylated hydroxyanisole; format: functional; conditions: ATCC 25175, 48 h
Procedure, shortened: (§3)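 Checkerboard: twofold dilutions of crinitol crossed with twofold dilutions of the antioxidant (BHA or BHT). Medium was nutrient broth/yeast extract/glucose, or 3.7% brain heart infusion for S. mutans. DMF at 1% final, 2-day-old inoculum, stationary culture 2 days. Growth by OD 660 nm; MIC = lowest concentration without growth.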

[18] = test system: Corynebacterium ammoniagenes; assay: Antibacterial activity against Brevibacterium ammoniagenes ATCC 6872 after 2 days by broth dilution method in presence of 0.5 MIC of butylated hydroxyanisole; format: functional; conditions: ATCC 6872, 48 h; procedure, shortened: as §3
[19] = test system: Streptococcus mutans; assay: Ratio of MIC for Streptococcus mutans ATCC 25175 to MIC for Streptococcus mutans ATCC 25175 in presence of 0.5 MIC of butylated hydroxytoluene; format: functional
[20] = test system: Staphylococcus aureus; assay: Antibacterial activity against Staphylococcus aureus ATCC 12598 after 2 days by broth dilution method in presence of 0.5 MIC of butylated hydroxyanisole; format: functional; conditions: ATCC 12598, 48 h; procedure, shortened: as §3
[21] = test system: Cutibacterium acnes; assay: Antibacterial activity against Propionibacterium acnes ATCC 11827 after 2 days by broth dilution method in presence of 0.5 MIC of butylated hydroxytoluene; format: functional; conditions: ATCC 11827, 48 h; procedure, shortened: as §3
[22] = test system: Corynebacterium ammoniagenes; assay: Antibacterial activity against Brevibacterium ammoniagenes ATCC 6872 after 2 days by broth dilution method in presence of 0.5 MIC of butylated hydroxytoluene; format: functional; conditions: ATCC 6872, 48 h; procedure, shortened: as §3
[23] = test system: Cutibacterium acnes; assay: Antibacterial activity against Propionibacterium acnes ATCC 11827 after 2 days by broth dilution method in presence of 0.5 MIC of butylated hydroxyanisole; format: functional; conditions: ATCC 11827, 48 h; procedure, shortened: as §3
[24] = test system: Staphylococcus aureus; assay: Antibacterial activity against Staphylococcus aureus ATCC 12598 after 2 days by broth dilution method in presence of 0.5 MIC of butylated hydroxytoluene; format: functional; conditions: ATCC 12598, 48 h; procedure, shortened: as §3
[25] = test system: Corynebacterium ammoniagenes; assay: Ratio of MIC for Brevibacterium ammoniagenes ATCC 6872 to MIC for Brevibacterium ammoniagenes ATCC 6872 in presence of 0.5 MIC of butylated hydroxytoluene; format: functional
[26] = test system: Bacillus subtilis; assay: Antibacterial activity against Bacillus subtilis ATCC 9372 after 2 days by broth dilution method in presence of 0.5 MIC of butylated hydroxytoluene; format: functional; conditions: ATCC 9372, 48 h; procedure, shortened: as §3
[27] = test system: Cutibacterium acnes; assay: Ratio of MIC for Propionibacterium acnes ATCC 11827 to MIC for Propionibacterium acnes ATCC 11827 in presence of 0.5 MIC of butylated hydroxyanisole; format: functional
[28] = test system: Bacillus subtilis; assay: Ratio of MIC for Bacillus subtilis ATCC 9372 to MIC for Bacillus subtilis ATCC 9372 in presence of 0.5 MIC of butylated hydroxytoluene; format: functional
[29] = test system: Cutibacterium acnes; assay: Ratio of MIC for Propionibacterium acnes ATCC 11827 to MIC for Propionibacterium acnes ATCC 11827 in presence of 0.5 MIC of butylated hydroxytoluene; format: functional
[30] = test system: Corynebacterium ammoniagenes; assay: Ratio of MIC for Brevibacterium ammoniagenes ATCC 6872 to MIC for Brevibacterium ammoniagenes ATCC 6872 in presence of 0.5 MIC of butylated hydroxyanisole; format: functional
[31] = test system: Bacillus subtilis; assay: Ratio of MIC for Bacillus subtilis ATCC 9372 to MIC for Bacillus subtilis ATCC 9372 in presence of 0.5 MIC of butylated hydroxyanisole; format: functional
[32] = test system: Bacillus subtilis; assay: Antibacterial activity against Bacillus subtilis ATCC 9372 after 2 days by broth dilution method in presence of 0.5 MIC of butylated hydroxyanisole; format: functional; conditions: ATCC 9372, 48 h; procedure, shortened: as §3
[33] = test system: Streptococcus mutans; assay: Antibacterial activity against Streptococcus mutans ATCC 25175 after 2 days by broth dilution method in presence of 0.5 MIC of butylated hydroxytoluene; format: functional; conditions: ATCC 25175, 48 h; procedure, shortened: as §3

MIC [6] | MIC [8] | MIC [11] | MIC [15] | MIC [16] | SMILES | Activity [1] | Activity [2] | Activity [3] | Activity [4] | Activity [5] | other results
 |  |  |  |  | CC(=O)OC/C=C(\C)CC/C=C(\C)C[C@H](/C=C(\C)CCC=C(C)C)OC(C)=O | inactive | inactive | inactive | inactive | inactive | 
 |  |  |  |  | CC(=O)O[C@@H](/C=C(\C)CCC=C(C)C)C/C(C)=C/CC/C(C)=C/CO | inactive | inactive | inactive | inactive | inactive | 
 |  |  |  |  | CC(C)=CCC/C(C)=C/C(=O)C/C(C)=C/CC/C(C)=C/CO | inactive | inactive | inactive | inactive | inactive | 
 |  |  |  |  | CC(C)=CCC/C(C)=C/CC/C(C)=C/CC/C(C)=C/CO | inactive | inactive | inactive | inactive | inactive | 
> 800 µg/mL | 25 µg/mL (≈ 113 µM) | 25 µg/mL (≈ 113 µM) | 25 µg/mL (≈ 113 µM) | 25 µg/mL (≈ 113 µM) | Cc1cc(C(C)(C)C)c(O)c(C(C)(C)C)c1 [BUTYLATED HYDROXYTOLUENE] |  |  |  |  |  | Ratio [7]: 16; MIC [9]: 12.5 µg/mL; MIC [10]: 6.25 µg/mL; MIC [13]: 6.25 µg/mL; MIC [14]: 1.57 µg/mL
400 µg/mL (≈ 1310 µM) | 100 µg/mL (≈ 326 µM) | 50 µg/mL (≈ 163 µM) | 50 µg/mL (≈ 163 µM) | 25 µg/mL (≈ 81.6 µM) | CC(C)=CCC/C(C)=C/[C@H](O)C/C(C)=C/CC/C(C)=C/CO [CRINITOL] |  |  |  |  |  | MIC [17]: 12.5 µg/mL; MIC [18]: 100 µg/mL; Ratio [19]: 64; MIC [20]: 400 µg/mL; MIC [21]: 6.25 µg/mL; MIC [22]: 50 µg/mL; MIC [23]: 6.25 µg/mL; MIC [24]: 400 µg/mL; Ratio [25]: 2; MIC [26]: 12.5 µg/mL; Ratio [27]: 4; Ratio [28]: 4; Ratio [29]: 4; Ratio [30]: 1; Ratio [31]: 1; MIC [32]: 50 µg/mL; MIC [33]: 0.78 µg/mL

SMILES | MIC [6] | MIC [8] | MIC [11] | MIC [15] | MIC [16] | Activity [1] | Activity [2] | Activity [3] | Activity [4] | Activity [5] | other results
COc1ccc(O)c(C(C)(C)C)c1.COc1ccc(O)cc1C(C)(C)C [BUTYLATED HYDROXYANISOLE] | 200 µg/mL | 200 µg/mL | 100 µg/mL | 100 µg/mL | 50 µg/mL |  |  |  |  |  | Ratio [7]: 18; MIC [9]: 100 µg/mL; MIC [10]: 50 µg/mL; MIC [12]: 200 µg/mL; MIC [13]: 6.25 µg/mL; MIC [14]: 12.5 µg/mL
